Experimental data from different studies.
Organism: Staphylococcus aureus
Effect on: microbial growth

SMILES | assay | system | setting | MIC
C=CC(=O)Nc1cccc(Oc2nc(Nc3ccc(N4CCN(C)CC4)cc3OC)ncc2Cl)c1 |  | NCTC8325 |  | > 30 µM
CCCN/C(=N/C)c1ccc(NC(=O)c2ccc(C(=O)Nc3ccc(/C(=N\C)NCCC)cc3)cc2)cc1 |  |  |  | 16 µg/mL
CN[C@H](CC(C)C)C(=O)N[C@H]1C(=O)N[C@@H](CC(N)=O)C(=O)N[C@H]2C(=O)N[C@H]3C(=O)N[C@H](C(=O)N[C@H](C(=O)O)c4cc(O)cc(O)c4-c4cc3ccc4O)[C@H](O)c3ccc(c(Cl)c3)Oc3cc2cc(c3O[C@@H]2O[C@H](CO)[C@@H](O)[C@H](O)[C@H]2O[C@H]2C[C@](C)(N)[C@H](O)[C@H](C)O2)Oc2ccc(cc2Cl)[C@H]1O | broth dilution | MRSA |  | 0.5 µg/mL
COc1c(C(=O)Nc2ccc(C(=O)O)cc2)ccc2nc(-c3cc(NC(=O)C(CC(N)=O)NC(=O)c4ccc(NC(=O)c5ccc(C#N)cc5)cc4)cn3C)[nH]c12 (stereo not shown) |  | ATCC29213 |  | > 64 µg/mL
CCCCCCC#Cc1cncc(-c2nnc(SCc3ccc(C#N)cc3)n2C)c1 |  | MRSA | drug-resistant strain | ≥ 20 µg/mL
CN(C)[C@@H]1C(O)=C(C(N)=O)C(=O)[C@@]2(O)C(O)=C3C(=O)c4c(O)cccc4[C@@](C)(O)[C@H]3C[C@@H]12 |  | 156 | clinical isolate | 0.15 µM
CN[C@H](CC(C)C)C(=O)N[C@H]1C(=O)N[C@@H](CC(N)=O)C(=O)N[C@H]2C(=O)N[C@H]3C(=O)N[C@H](C(=O)N[C@H](C(=O)O)c4cc(O)cc(O)c4-c4cc3ccc4O)[C@H](O)c3ccc(c(Cl)c3)Oc3cc2cc(c3O[C@@H]2O[C@H](CO)[C@@H](O)[C@H](O)[C@H]2O[C@H]2C[C@](C)(N)[C@H](O)[C@H](C)O2)Oc2ccc(cc2Cl)[C@H]1O |  | 10 |  | 2.2 µg/mL
Clc1ccccc1-c1nc2ccccc2[nH]1 | broth dilution | ATCC29213 MSSA |  | 64 µg/mL
Brc1cccc(NCc2ccc(Oc3ccccn3)cc2)c1 |  |  |  | > 3.1 µg/mL
CN(C)c1ccc(-c2ccc3cc4c(c(O)c3c2)C(=O)C2=C(O)[C@]3(O)C(=O)C(C(N)=O)=C(O)[C@@H](N(C)C)[C@@H]3C[C@@H]2C4)cc1 | broth dilution | ATCC29213 |  | 32 µg/mL
Cc1ccc(C)n1-c1ccc(-c2nnc(-c3ccc(Br)cc3)[nH]2)cc1 | broth dilution | ATCC11632 | 18 h | 1 µg/mL
O=C1NC(=S)S/C1=C\c1c2ccccc2c(-c2ccc(N(c3ccccc3)c3ccccc3)cc2)c2ccccc12 | broth dilution | ATCC6538 |  | > 1000 µg/mL
COc1cc2c(Nc3ccc(NC(=O)c4ccccc4)cc3)ncnc2cc1OCCCN1CCOCC1 |  | NCTC8325 |  | > 30 µM
O=C(Cc1ccc(O)c(O)c1)NCCCCCCCC[P+](c1ccccc1)(c1ccccc1)c1ccccc1.[Br-] | broth dilution | ATCC43300 MRSA | 18 h | > 32 µg/mL
CC(C)(O/N=C(\C(=O)N[C@@H]1C(=O)N2C(C(=O)[O-])=C(C[n+]3ccccc3)CS[C@H]12)c1csc(N)n1)C(=O)O | broth dilution | MRSA | 18 h, clinical isolate | 64 µg/mL
CC1=NN(CNc2ccccc2[N+](=O)[O-])C(=O)C1=NNn1c(-c2ccccc2)nc2ccccc2c1=O | broth dilution |  | 24 h | 50.4 µM
N=C(N)NN=Cc1ccc(OC/C=C\COc2ccc(C=NNC(=N)N)cc2)cc1 |  | USA300 | 16 h | ≤ 3 µg/mL
CNc1cccc2cc(C(=O)Nc3ccc(C(=O)O)cc3)c(=O)[nH]c12 |  | ATCC29213 |  | 16 µg/mL
CC(C)Oc1c(NC(=O)c2ccc(NC(=O)[C@H](CC(N)=O)NC(=O)c3ccc(NC(=O)c4ccc(C#N)cc4)cc3)cc2)ccc(C(=O)Nc2ccncc2)c1O |  | ATCC29213 |  | > 64 µg/mL
NC[C@H]1O[C@H](O[C@H]2[C@H](O)[C@@H](O[C@H]3O[C@H](CO)[C@@H](O)[C@H](N)[C@H]3O)[C@H](N)C[C@@H]2N)[C@H](N)C[C@@H]1O |  | 129 | clinical isolate | > 100 µM

SMILES | assay | system | setting | MIC
CN[C@H](CC(C)C)C(=O)N[C@H]1C(=O)N[C@@H](CC(N)=O)C(=O)N[C@H]2C(=O)N[C@H]3C(=O)N[C@H](C(=O)N[C@H](C(=O)O)c4cc(O)cc(O)c4-c4cc3ccc4O)[C@H](O)c3ccc(c(Cl)c3)Oc3cc2cc(c3O[C@@H]2O[C@H](CO)[C@@H](O)[C@H](O)[C@H]2O[C@H]2C[C@](C)(N)[C@H](O)[C@H](C)O2)Oc2ccc(cc2Cl)[C@H]1O |  | ATCC25923 |  | 0.39 µg/mL
CN[C@H](CC(C)C)C(=O)N[C@H]1C(=O)N[C@@H](CC(N)=O)C(=O)N[C@H]2C(=O)N[C@H]3C(=O)N[C@H](C(=O)N[C@H](C(=O)O)c4cc(O)cc(O)c4-c4cc3ccc4O)[C@H](O)c3ccc(c(Cl)c3)Oc3cc2cc(c3O[C@@H]2O[C@H](CO)[C@@H](O)[C@H](O)[C@H]2O[C@H]2C[C@](C)(N)[C@H](O)[C@H](C)O2)Oc2ccc(cc2Cl)[C@H]1O | broth dilution | ATCC6538 |  | 0.49 µg/mL
CO[C@@H](C(N)=O)[C@H](NC(=O)c1ccc(NC(=O)c2ccc(C#N)cc2)cc1)C(=O)Nc1ccc(C(=O)Nc2ccc(C(=O)Nc3ccc(C(=O)O)cc3)c(O)c2OC(C)C)cc1 |  | ATCC29213 |  | < 0.03 µg/mL
COc1ccc(C(=O)O)cc1NC(=O)/C=C/c1ccc(-c2ccccc2C)cc1 |  |  |  | 64 µg/mL
C/C=C(\C)c1cc(O)c(C)c(OC(=O)c2c(C)c(Cl)c(O)c(Cl)c2O)c1 | broth dilution | CCARM3090 |  | 4 µg/mL
COc1cccc(-c2nc3ccccc3[nH]2)c1 | broth dilution | ATCC29213 MSSA |  | 256 µg/mL
C/C(=C\c1ccc(C#N)cc1)C(=O)Nc1ccc(C(=O)N[C@@H](CC(N)=O)C(=O)Nc2ccc(C(=O)Nc3ccc(C(=O)Nc4ccc(C(=O)O)cc4)c(O)c3OCC(C)C)cc2)cc1 |  | ATCC29213 |  | 0.06 µg/mL
Cc1cc(Nc2nc(N[C@@H](C)c3ccc(F)cc3)c(C#N)cc2F)n[nH]1 |  | NCTC8325 |  | 30 µM
O=C1NN=C(N=Cc2ccccc2)C1=NNn1c(-c2ccccc2)nc2ccccc2c1=O | broth dilution |  | 24 h | 57.1 µM
O=[N+]([O-])c1ccc(-c2nc3ccccc3n2Cc2ccccc2)cc1 | broth dilution | ATCC29213 MSSA |  | 4 µg/mL
C/C=C(\C)c1cc(OC(=O)c2c(O)c(C)c(O)c(Cl)c2/C(C)=C/C)c(C)c(O)c1C(=O)O | broth dilution | MRSA |  | 64 µg/mL
CSc1nc(C)c(Cl)c(O)n1 |  |  |  | > 128 µg/mL
CC1(C)S[C@@H]2[C@H](NC(=O)[C@H](N)c3ccccc3)C(=O)N2[C@H]1C(=O)O | broth dilution | 16162 |  | 16 µg/mL
C#CCCC1(CC(=O)NC(C)C)N=N1 |  | NCTC8325 |  | > 100 µM
CC1(C)S[C@@H]2[C@H](NC(=O)[C@H](N)c3ccccc3)C(=O)N2[C@H]1C(=O)O | broth dilution | ATCCBAA44 |  | 16 µg/mL
O=C(O)CN1C(=O)/C(=C/c2ccc(-c3ccc(N(c4ccccc4)c4ccccc4)cc3)cc2)NC1=S | broth dilution | ATCC6538 |  | 1.95 µg/mL
C=CCn1c(-c2ccc(Cl)c(Cl)c2)nc2ccccc21 | broth dilution | ATCC29213 MSSA |  | 64 µg/mL
C=CC1(C)CC(OC(=O)CSc2nc3ccccc3s2)C2(C)C(C)CCC3(CCC(=O)C32)C(C)C1O (stereo not shown) |  |  |  | 0.5 µg/mL
Cn1c(Nc2ccc(C(F)(F)F)cc2)nc2cc(Oc3ccnc(-c4ncc(C(F)(F)F)[nH]4)c3)ccc21 |  | NCTC8325 |  | 30 µM
CC(C)Oc1c(NC(=O)c2ccc(NC(=O)[C@H](CC(N)=O)NC(=O)c3ccc(NC(=O)c4ccc(NC(N)=O)cc4)cc3)cc2)ccc(C(=O)Nc2ccc(C(=O)O)cc2)c1O |  | ATCC29213 |  | 64 µg/mL

SMILES | assay | system | setting | MIC
Nc1nccc(Oc2ccc(NC(=O)c3c[nH]cc(-c4ccc(F)cc4)c3=O)cc2F)c1Cl |  | NCTC8325 |  | > 30 µM
O=C(O)CN1C(=O)/C(=C/c2ccc(-c3ccc(N(c4ccccc4)c4ccccc4)cc3)cc2)SC1=S | broth dilution | ATCC43300 |  | 3.9 µg/mL
Cc1cc(C(=O)Nc2ccc(C(=O)N[C@@H](CC(N)=O)C(=O)Nc3ccc(C(=O)Nc4ccc(C(=O)Nc5ccc(C(=O)O)cc5)c(O)c4OC(C)C)cc3)cc2)ccc1C#N |  | ATCC29213 |  | 2 µg/mL
CCCCCCCCCC(=O)Oc1c(C)c(O)c(C(=O)/C=C/c2ccccc2)c(OC)c1C | broth dilution | ATCC25923 |  | > 5000 µg/mL
C[C@@H](O)[C@H]1C(=O)N2C(C(=O)O)=C(S[C@@H]3CN[C@H](C(=O)N(C)C)C3)[C@H](C)[C@H]12 | broth dilution |  | 24 h | 0.0625 µg/mL
COc1ccc(-c2ccc3c(N4CCOCC4)nc(N4C[C@@H](C)O[C@@H](C)C4)nc3n2)cc1CO |  | NCTC8325 |  | > 30 µM
Cc1ccc2nc(-c3ccccc3O)[nH]c2c1 | broth dilution | ATCC29213 MSSA |  | 128 µg/mL
CCn1cc(C(=O)O)c(=O)c2cc(F)c(N3CCNCC3)cc21 | broth dilution | ATCC6538 |  | 2 µM
CO[C@H]1[C@H](O[C@H]([C@H]2O[C@@H](n3ccc(=O)[nH]c3=O)[C@H](O)[C@@H]2O)[C@H](NCCCNC(=O)[C@@H](NC(=O)[C@@H](NC(=O)N[C@H](C(=O)O)C(C)C)[C@@H]2CCN=C(N)N2)[C@@H](OC(=O)CCCCCCCCCCCCN(O)C(=N)N)C(C)C)C(=O)O)O[C@H](CN)[C@H]1O |  | NEWMAN |  | 18 µg/mL
Clc1ccccc1NCc1ccc(Oc2ccccn2)cc1 |  |  |  | 1.6 µg/mL
Cc1ccc2nc(-c3ccc(Cl)c(Cl)c3)n(Cc3ccccc3)c2c1 | broth dilution | ATCC29213 MSSA |  | 32 µg/mL
CCCCCCCCCCCC(=O)Oc1c(C)c(O)c(C(=O)/C=C/c2ccccc2)c(OC)c1C | broth dilution | ATCC25923 |  | 5000 µg/mL
O=C(O)CN1C(=O)/C(=C/c2ccc(-c3ccc(N(c4ccccc4)c4ccccc4)cc3)c3ccccc23)NC1=S | broth dilution | ATCC25923 |  | > 1000 µg/mL
CNC(=O)c1nn(C)c2c1C(C)(C)Cc1cnc(Nc3ccc(N4CCN(C)CC4)cc3)nc1-2 |  | NCTC8325 |  | > 30 µM
C=CCn1c(-c2ccc([N+](=O)[O-])cc2)nc2ccccc21 | broth dilution | ATCC29213 MSSA |  | 32 µg/mL
C/C=C(\C)c1cc(OC(=O)c2c(C)c(Cl)c(O)c(Cl)c2O)c(C)c(O)c1C(=O)O | broth dilution | MRSA |  | 64 µg/mL
C=CCn1c(-c2ccc(Cl)cc2)nc2ccc(C)cc21 | broth dilution | ATCC29213 MSSA |  | 32 µg/mL
COc1cc(Cc2cnc(N)nc2N)cc(OC)c1OC | broth dilution |  | 24 h | 2 µg/mL
